Source: ChEMBL document CHEMBL2429723, “Design and synthesis of MMP inhibitors with appended fluorescent tags for imaging and visualization of matrix metalloproteinase enzymes” (Bioorg Med Chem Lett, 2013)

Tests used:
[1] = target: 72 kDa type IV collagenase (Homo sapiens, UniProt P08253); test: Inhibition of human recombinant MMP2 using Mca-Lys-Pro-Leu-Gly-Leu-Dpa-Ala-Arg-NH2 as substrate by fluorescence plate reader analysis
Summary of the method: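 rhMMP2 activated with 1 mM APMA in assay buffer (50 mM Tris, 10 mM CaCl2, 150 mM NaCl, 0.05% Brij-35, pH 7.5), 37 °C, 1 h, then diluted to 248 ng/mL. Enzyme and test samples combined at ambient temperature; substrate (25 µM) added to start. Kinetic fluorescence at 320 nm excitation/405 nm emission; blank-subtracted duplicates; IC50 from six-point curves.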

[2] = target: Matrix metalloproteinase-9 (Homo sapiens, UniProt P14780); test: Inhibition of human MMP9
[3] = target: Matrix metalloproteinase-14 (Homo sapiens, UniProt P50281); test: Inhibition of human recombinant MMP14 using Mca-Lys-Pro-Leu-Gly-Leu-Dpa-Ala-Arg-NH2 as substrate by fluorescence plate reader analysis
Summary of the method: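 Enzyme and test samples combined at ambient temperature; substrate (20 µM) added to start. Kinetic read at 320/405 nm, substrate blank subtracted, duplicates, IC50 from six-point dose-response curves.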

MCF7 = test: Cellular uptake in human MCF7 cells over-expressing MMP14 by confocal microscopy relative to control; type: ADME, cell-based
Summary of the method: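 MMP-14-overexpressing and parental MCF7 cells incubated with the conjugate at 37 °C and imaged by confocal microscopy, parental cells serving as comparison.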

72 kDa type IV collagenase, sequence (P08253 whole entry): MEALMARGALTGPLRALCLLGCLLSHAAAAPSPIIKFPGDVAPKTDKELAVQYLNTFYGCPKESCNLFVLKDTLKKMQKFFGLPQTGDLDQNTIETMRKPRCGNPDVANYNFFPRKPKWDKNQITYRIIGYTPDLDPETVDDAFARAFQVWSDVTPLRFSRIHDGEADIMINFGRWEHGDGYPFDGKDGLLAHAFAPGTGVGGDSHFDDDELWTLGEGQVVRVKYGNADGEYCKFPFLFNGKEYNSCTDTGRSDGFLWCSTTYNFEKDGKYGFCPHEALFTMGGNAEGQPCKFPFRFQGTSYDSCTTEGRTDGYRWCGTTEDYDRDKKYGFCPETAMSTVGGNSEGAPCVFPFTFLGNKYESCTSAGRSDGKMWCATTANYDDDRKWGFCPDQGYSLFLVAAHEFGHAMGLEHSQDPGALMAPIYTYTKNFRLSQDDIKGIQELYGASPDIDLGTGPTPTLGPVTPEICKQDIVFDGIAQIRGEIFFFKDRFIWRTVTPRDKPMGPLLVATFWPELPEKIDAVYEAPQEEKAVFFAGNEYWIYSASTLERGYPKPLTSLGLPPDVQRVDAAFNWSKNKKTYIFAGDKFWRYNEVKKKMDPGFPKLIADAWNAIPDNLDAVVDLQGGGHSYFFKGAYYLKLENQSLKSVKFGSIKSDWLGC
Matrix metalloproteinase-9, sequence (P14780 whole entry): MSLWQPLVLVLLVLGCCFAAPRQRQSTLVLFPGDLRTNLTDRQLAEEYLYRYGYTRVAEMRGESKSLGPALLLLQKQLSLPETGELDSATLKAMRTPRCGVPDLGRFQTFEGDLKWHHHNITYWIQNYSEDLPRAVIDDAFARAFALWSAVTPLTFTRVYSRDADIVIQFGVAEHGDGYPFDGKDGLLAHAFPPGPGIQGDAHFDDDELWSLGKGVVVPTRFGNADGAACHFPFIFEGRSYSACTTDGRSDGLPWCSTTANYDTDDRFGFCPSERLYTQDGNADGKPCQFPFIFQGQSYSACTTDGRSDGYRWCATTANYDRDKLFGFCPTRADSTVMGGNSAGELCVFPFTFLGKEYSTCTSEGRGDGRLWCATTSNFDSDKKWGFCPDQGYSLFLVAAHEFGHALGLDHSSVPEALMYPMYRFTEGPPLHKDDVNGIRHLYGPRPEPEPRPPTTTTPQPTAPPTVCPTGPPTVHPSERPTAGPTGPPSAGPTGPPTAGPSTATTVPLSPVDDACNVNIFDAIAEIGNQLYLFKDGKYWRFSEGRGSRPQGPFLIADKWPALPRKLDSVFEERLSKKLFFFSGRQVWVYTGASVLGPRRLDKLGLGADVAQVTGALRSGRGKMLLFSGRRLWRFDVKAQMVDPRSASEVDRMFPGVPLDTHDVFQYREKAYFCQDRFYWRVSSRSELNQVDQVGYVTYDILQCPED

SMILES	IC50 [1] [nM]	IC50 [2] [nM]	IC50 [3] [nM]	Drug uptake (MCF7)
O=C(NO)C1(S(=O)(=O)c2ccc(Oc3ccc(OC(F)(F)F)cc3)cc2)CCN(C2CC2)CC1	< 1			
CC(C)(C)NC(=O)c1nc(N)c(C(=O)NCCC(=O)N2CCC(C(=O)NO)(S(=O)(=O)c3ccc(Oc4ccc(OC(F)(F)F)cc4)cc3)CC2)nc1N	5.1	4.1		
Nc1nc(C(=O)N2CCC(C(=O)NO)(S(=O)(=O)c3ccc(Oc4ccc(OC(F)(F)F)cc4)cc3)CC2)c(N)nc1C(=O)N1CCCC1	< 1	< 1		
CN(C)c1ncc(N2CCC(C(=O)NO)(S(=O)(=O)c3ccc(Oc4ccc(OC(F)(F)F)cc4)cc3)CC2)nc1C#N	1.6	< 1		
N[C@@H](CCCCNC(=O)c1ccc2c(c1)C(=O)OC21c2ccc(O)cc2Oc2cc(O)ccc21)C(=O)N1CCC(C(=O)NO)(S(=O)(=O)c2ccc(Oc3ccc(OC(F)(F)F)cc3)cc2)CC1	< 1	< 1	100	Active
CC1(C)C(/C=C/C2=C(N3CCC(C(=O)NO)(S(=O)(=O)c4ccc(Oc5ccc(OC(F)(F)F)cc5)cc4)CC3)C(=C/C=C3/N(CCCCS(=O)(=O)O)c4ccccc4C3(C)C)/CCC2)=[N+](CCCCS(=O)(=O)[O-])c2ccccc21	2.8	1.6		
